SMILES strings stand for the structures. In all, about 360,000 compounds went through this assay and about 3,600 (1%) were called active. This is one part of a sample in which actives are shown more often than they occur. Unmarked numbers belong to inactive results.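 How the source made its calls: active means activation above the mean activation of all test compounds in the run plus 3 SD (cut at about 38% in these data); inactive means the rest.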

Sequence of Trace amine-associated receptor 1 (Homo sapiens) (Q96RJ0 whole entry, looked up): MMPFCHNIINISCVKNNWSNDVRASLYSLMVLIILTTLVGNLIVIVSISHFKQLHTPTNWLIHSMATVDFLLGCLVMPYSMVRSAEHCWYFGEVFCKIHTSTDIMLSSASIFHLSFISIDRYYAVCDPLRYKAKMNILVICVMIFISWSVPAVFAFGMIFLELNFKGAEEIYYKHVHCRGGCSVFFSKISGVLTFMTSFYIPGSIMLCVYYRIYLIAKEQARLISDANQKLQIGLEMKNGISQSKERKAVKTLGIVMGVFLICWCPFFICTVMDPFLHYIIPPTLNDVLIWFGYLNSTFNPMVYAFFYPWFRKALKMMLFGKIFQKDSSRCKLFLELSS

This assay concerns the target Trace amine-associated receptor 1 (Homo sapiens) (UniProt Q96RJ0). Briefly: human TAAR1 agonists, primary screen, Fluo-8 calcium fluorescence, CHO RD-HGA16 cells (AID 624467). The following applies: CHO RD-HGA16 TAAR1, Fluo-8 calcium fluorescence; at 3 µM; hits give high values; vehicle wells 0%, saturating PEA agonist 100%. The method, boiled down: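 System: CHO-derived RD-HGA16 cells with stable Gα16 and human TAAR1. Times: 17-24 h plating, Fluo-8 75 min 37 °C, 30 min RT. Measured by: calcium-sensitive Fluo-8 signal, excitation 470-495, emission 515-575 nm. Read-out basis: % activation relative to PEA EC100 response. Control set: DMSO and PEA EC100. Repeats: no replicates (n 1).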
Consider `CN(c1cccc(NC(=O)c2ccc(CN3CCc4ccccc4C3)cc2)c1)S(C)(=O)=O`, for which the activation was 7.79%.

With `CCCc1cc(C(=O)Nc2ccc(C(=O)OC)cc2)cs1`, the activation was 42.9% (active).

Consider `NC(=O)C1=C[C@H](c2csc3ccccc23)C[C@H](OCc2ccc(CO)cc2)O1`, for which the activation was 60.3% (active).

Regarding `COc1ccc(OC)c(C(C)NC(=S)Nc2ccc(S(=O)(=O)Nc3ncccn3)cc2)c1` (stereo not drawn), the activation is 1.66%.

Consider `CCc1ccc(C2=CC(=O)CC(C)(C)C2=O)cc1`, for which the activation is -1.42%.

Regarding `COc1ccc(-n2c(-c3ccc(Cl)cc3)n[nH]c2=S)c(OC)c1`, the activation is 1%.

Regarding `COc1ccc(CCNC(=O)C(=O)NCC2OCCN2S(=O)(=O)c2cccs2)cc1OC` (stereo not drawn), the activation is 1.17%.

Turning to `O=C(Cn1c(N2CCN(C/C=C/c3ccccc3)CC2)nc2ccccc21)c1ccccc1`, the activation was 7.57%.

For the compound `O=C(C(=O)N1CCC(CNC(=O)c2cccnc2Cl)CC1)c1cccs1`, the activation is 1.11%.

For the compound `COC(=O)C1=C(C)N(Cc2cccc(C(F)(F)F)c2)C(=NCc2ccccc2)NC1c1ccccc1C(F)(F)F` (stereo not drawn), the activation was 1.05%.

For the compound `Cn1c(=O)c2c(nc(SCCNS(=O)(=O)c3ccccc3)n2C)n(C)c1=O`, the activation was 1.23%.

Turning to `CC1(C)OC(=O)C2=C(CC(CCc3ccccc3)OC2c2ccc(Cl)cc2)O1` (stereo not drawn), the activation is -0.49%.

Regarding `COc1cccc(CNC(=O)[C@H]2CCCN2C(=O)[C@H]2CCCN2C(=O)c2cc(F)cc(F)c2)c1`, the activation was 2.08%.

Turning to `CC(C)C(=O)Nc1ccc2c(c1)oc1ccccc12`, the activation is 6.67%.

Consider `COCc1[nH]nc2c1C(c1ccccc1)N(c1ccccc1)C2=O` (stereo not drawn), for which the activation is 0.37%.

Turning to `CCCCCCCCN1C(=O)[C@@H](CC(=O)NCc2ccc(C)o2)C[C@@]2(C(=O)OC)C1=C[C@H](C(C)(C)C)O[C@@H]2C`, the activation was -1.18%.

Turning to `OC(COc1ccccc1)CN1CCN(c2cccc(Cl)c2)CC1` (stereo not drawn), the activation is 4.5%.

As to `COc1ccc(-n2cc(CNC3CCOCC3)c(-c3cccc(F)c3)n2)cc1`, the activation was 7.84%.

For the compound `O=c1cnnc(Nc2ccccc2)[nH]1`, the activation was 53% (active).

For the compound `CCCOc1ccc(F)cc1-c1cc(C(=O)NCc2ccc(F)cc2)[nH]n1`, the activation was 3.61%.

`CN1C(=O)c2cccc3c(N)ccc(c23)C1=O`: the activation is 119% (active).

Take `S=C(Nc1ccc(Br)cc1Cl)NC1CCN(Cc2ccccc2)CC1`: the activation is 18%.

As for `COc1ccc(-c2ccccc2C2Cc3nnccc3CN2C(=O)Nc2ccccc2)cc1` (stereo not drawn), the activation was -0.83%.

Consider `CCCc1cc(C(=O)Nc2ccc(Cl)cn2)cs1`, for which the activation is 0.75%.

As for `O=[N+]([O-])c1ccccc1N/N=C1\CCc2ccccc21`, the activation is -0.37%.

With `O=P(O)(CP(=O)(c1ccccc1)c1ccccc1)c1ccccc1`, the activation was 12.7%.

On to `CCOc1ccc(Nc2nc(Cc3nnc(SCC(=O)NC4CCCC4)n3C)cs2)cc1`, for which the activation was 11.9%.

In the case of `CCOC(=O)CNC(=O)N(C)[C@H]1C[C@H]2c3[nH]c4c(-c5ccc6c(c5)OCO6)cccc4c3CCN2C(=O)[C@H]1[C@H](C)O`, the activation was 11.6%.

Take `CCCOC(=O)c1ccc(N2C(=O)c3ccccc3C2=O)cc1`: the activation is -1.04%.

On to `O=C(O)C1C2C=CC(O2)C1C(=O)NCCc1cccc(Cl)c1` (stereo not drawn), for which the activation was 76.8% (active).

With `O=C(NCc1ccccc1)[C@H]1CCCN1C(=O)[C@H]1CCCN1C(=O)c1cc(F)cc(F)c1`, the activation is -0.16%.

For the compound `CCc1ccccc1S(=O)(=O)Cc1ccc(C(=O)NCCc2ccccc2)o1`, the activation was 50.3% (active).

With `CN(CCO)C(=O)c1nc[nH]c1C(=O)N(C)Cc1ccccc1`, the activation is 0.95%.

For the compound `COc1ccc(OC)c(C(c2nnnn2C(C)(C)C)N2CCc3ccccc3C2)c1` (stereo not drawn), the activation was 64.7% (active).

Take `S=C(NCCc1ccccc1)N1CCn2cccc2C1c1ccncc1` (stereo not drawn): the activation is 96.1% (active).

Consider `CC1CCCN(c2cccc3c2S(=O)(=O)N(Cc2ccc(F)cc2)[C@@H](C)[C@H](c2ccccc2)O3)C1` (stereo partly drawn), for which the activation is 0.84%.

With `CCN(CC)CCN(C(=O)c1ccc(N2C(=O)CCC2=O)cc1)c1nc2cc3c(cc2s1)OCO3`, the activation was 2.36%.

For `CC1CCc2sc3nc(N4CCN(CCO)CC4)n4ncnc4c3c2C1` (stereo not drawn), the activation was 13.3%.

In the case of `CC(C)[C@@H](C)/C=C/[C@@H](C)[C@H]1CC[C@@H]2[C@]1(C)CCC1[C@]23C=C[C@]2(C[C@@H](O)CC[C@]12C)N(c1ccc([N+](=O)[O-])cn1)O3` (stereo partly drawn), the activation was -0.81%.

Take `COCCNC(=O)c1cc2c(Br)ccc(Br)c2nc1N`: the activation is 0.74%.

With `CC(C)(C)Oc1ncc(Br)c(OC(C)(C)C)n1`, the activation is 1.63%.

Regarding `NC(CSC(c1ccccc1)(c1ccccc1)c1ccc(-c2ccccc2)cc1)C(=O)O` (stereo not drawn), the activation is 3.19%.

Consider `CN(C)C(CNC(=O)c1cccc(S(=O)(=O)Nc2ccc(Br)cc2)c1)c1ccco1` (stereo not drawn), for which the activation is 16.7%.

As to `CSc1ccc(Oc2cccc3c2S(=O)(=O)N([C@H](C)c2ccccc2)C[C@@H](COCc2ccccc2)O3)cc1C`, the activation is -0.58%.

Turning to `COc1ccc2c(c1)OC(O)(C(F)(F)C(F)F)CC2=O` (stereo not drawn), the activation is 56.3% (active).

On to `Cc1ccc(C2(C)NC(=O)N(CC(=O)Nc3ccccc3C(=O)N3CCCCC3)C2=O)cc1` (stereo not drawn), for which the activation is 9.97%.

Turning to `Cc1nc2ccccc2n1CC(=O)N/N=C/c1cccs1`, the activation is 41% (active).

With `CCn1cc(CN2CCC(C(=O)Nc3cccc(-c4cccc(Cl)c4)c3)CC2)cn1`, the activation is 16.6%.

In the case of `CN1C(=O)CN2CCc3ccccc3C2c2cc(Cl)ccc21` (stereo not drawn), the activation is 3.95%.

Turning to `N/C(=N\c1nc2ccccc2o1)NC(=O)C(Cc1ccccc1)N1C(=O)c2ccccc2C1=O` (stereo not drawn), the activation is -1.96%.

With `CSCCC(NS(=O)(=O)c1ccc2c(c1)oc(=O)n2C)C(=O)NC1CCCc2ccccc21` (stereo not drawn), the activation is 4.94%.

In the case of `Cc1occc1C(=O)N/N=C/c1ccc(-c2cccc([N+](=O)[O-])c2)o1`, the activation is 4.69%.

Take `O=C1NC[C@H](CCCCN2CCN(CCc3ccccc3)C(=O)C2=O)N(CC2CCCCC2)C1=O`: the activation was 1.95%.

In the case of `Cc1ccc(NC(=O)CC2C(=O)N(Cc3ccccc3)C(=S)N2NC(=O)c2cccc(F)c2)c(C)c1` (stereo not drawn), the activation was 9.32%.

In the case of `COc1ccc(CC(=O)Nc2sc(Cc3ccccc3)c(C)c2C(N)=O)cc1`, the activation is 3.38%.

For the compound `CCCc1nnc(SCC(=O)N2C(C)CCCC2C)n1CC` (stereo not drawn), the activation was 7.54%.

`COc1cccc(CNC(=O)c2nnn(CC(=O)Nc3cc(C)ccc3C)c2N)c1`: the activation was 2.69%.

As to `CCOC(=O)c1cnc(SC)nc1Sc1ccc(Cl)cc1Cl`, the activation was 9.74%.

In the case of `COc1ccc(CNC(=O)COC(=O)C(CCSC)N2C(=O)c3ccccc3C2=O)cc1` (stereo not drawn), the activation was 9.85%.

Regarding `CCCCn1c(N)c(N(CC(C)C)C(=O)C2CSC3(C)CCC(=O)N23)c(=O)[nH]c1=O` (stereo not drawn), the activation was 4.3%.

With `O=C(NCCc1ccccc1)C1CC1`, the activation was 20.1%.

Consider `Cc1ccc(NC(=O)c2cnc(SCC(=O)NCC3CCCO3)n(C)c2=O)cc1` (stereo not drawn), for which the activation was 1.71%.

Take `Cc1ccc(C(=O)NC(C)c2ccccc2)cc1Br` (stereo not drawn): the activation was -1.3%.

Turning to `C=CCNC(=S)N1CCc2[nH]c3ccccc3c2C1`, the activation is 6.5%.

Take `CC1(C)CC(=O)C=C(c2ccccc2CO)C1=O`: the activation was 0.98%.

For the compound `CCN(CC)c1ccc2oc(=O)c(C)nc2c1`, the activation is 81% (active).

Regarding `CN(C(=O)CN1C(=O)NC(C)(CCc2ccccc2)C1=O)c1ccccc1` (stereo not drawn), the activation is 1.03%.

On to `CC(NC(=O)C(=O)NN=C1CCC(C(C)(C)C)CC1)c1ccccc1` (stereo not drawn), for which the activation was -1.32%.

Consider `CCCCCCCCN1C(=O)[C@@H](CC(=O)NCc2ccccc2)C[C@@]2(C(=O)OC)C1=C[C@H](C(C)(C)C)O[C@@H]2C`, for which the activation was -0.96%.

As to `Cc1ccc(NC(=O)Cn2c(C)csc2=O)cc1`, the activation is 0.43%.

In the case of `CCC(c1nnnn1Cc1ccco1)N(Cc1cc2cc(OC)ccc2[nH]c1=O)C1CCCCC1` (stereo not drawn), the activation is 1.97%.

As for `CC(C)(C)NC(=O)NC(=O)COC(=O)Cc1ccc(Cl)cc1Cl`, the activation is -2.34%.

As to `Cc1cc(C)c2cc(C#N)c(N3CCNCC3)nc2c1`, the activation was 69.6% (active).

On to `O=C(NCc1ccccc1)[C@@H]1CCCN1C(=O)[C@H]1CCCN1C(=O)c1cccc(Cl)c1`, for which the activation is -0.12%.

For `Cc1ccc(NC(=O)CN2CCc3ccccc3C2)cc1C`, the activation was 9.67%.

For the compound `CC(=O)C1=C(C)N(Cc2ccccc2)C(=S)NC1c1cccc(Br)c1` (stereo not drawn), the activation was -0.24%.

Regarding `COc1ccc(C(=O)NC(=S)NNC(=O)c2c(-c3ccccc3)noc2C)cc1`, the activation was 120% (active).

Take `COC(=O)[C@@H](Cc1ccccc1)NC(=O)NCCc1ccccc1`: the activation is -0.6%.

On to `COc1ccc(CC(N)c2csc(NC(=O)Nc3ccc(C(C)C)cc3)n2)cc1` (stereo not drawn), for which the activation was 47.2% (active).

For `Cc1cccc(NC(=O)C(C)N2C(=O)C3C4CC(C(Br)C4Br)C3C2=O)c1` (stereo not drawn), the activation is 49.9% (active).

As to `COc1ccc2cc(-c3[nH]ncc3CNCCn3nc(C)cc3C)ccc2c1`, the activation is 44% (active).

Turning to `NC(=O)Nc1ccccc1C(=O)NCCc1ccccc1`, the activation is 10.1%.

As for `Cc1ccccc1CN1C(=O)c2ccccc2Sc2ccc(C(=O)NCCCN3CCOCC3)cc21`, the activation was 40.1% (active).

For `Fc1ccccc1CNC(=S)Nc1ccc(Cl)cc1`, the activation was 5.04%.

Regarding `COC(=O)C(C(=O)OC)c1ccccc1NS(=O)(=O)c1cccc2ccccc12`, the activation is -0.61%.

Turning to `O=C(CC1NCCc2ccccc21)Nc1cccc(Cl)c1` (stereo not drawn), the activation is 9.23%.

Turning to `CCOc1ccc(C(=O)Nc2nccs2)cc1[N+](=O)[O-]`, the activation was 5.29%.

For `CNC(=O)CSc1nnc(CCc2ccccc2)n1-c1ccccc1`, the activation is 5.04%.

The values are drawn from PubChem BioAssay AID624467 (The Scripps Research Institute Molecular Screening Center, 2012).
